Measured values gathered from unrelated publications.
Lines come from different studies, so protocols differ.
Action: inhibitor
rep main protease: Replicase polyprotein 1ab, main protease (rep, Severe acute respiratory syndrome coronavirus 2, UniProt P0DTD1)
rep methyltransferase: Replicase polyprotein 1ab, methyltransferase (rep, Severe acute respiratory syndrome coronavirus 2, UniProt P0DTD1)
rep papain-like protease: Replicase polyprotein 1ab, papain-like protease (rep, Severe acute respiratory syndrome coronavirus 2, UniProt P0DTD1)

With CC(=O)N[C@@H](CS)C(=O)O the IC50 was over 450 µM (rep main protease; enzyme activity).
Oc1c(Cl)cc(Cl)c(Cl)c1Cc1c(O)c(Cl)cc(Cl)c1Cl has an IC50 of 8.65 µM (rep methyltransferase; enzyme activity).
With CC[N+](C)(CC)CCC[n+]1c(-c2ccccc2)c2cc(N)ccc2c2ccc(N)cc21 the IC50 was over 20 µM (rep main protease; enzyme activity).
CC(C)C[C@H](NC(=O)[C@@H](NC(=O)OCc1ccccc1)C(C)(C)C)C(=O)N(C)N(C#N)CCC(N)=O gave an IC50 of 0.775 µM (rep main protease; enzyme activity).
COc1cc(Br)cc(C=NN2C(=O)c3ccccc3NC2c2cc(Br)cc(OC)c2O)c1O (stereo not drawn) gave an IC50 of over 40 µM (rep main protease; enzyme activity in cells).
O=c1oc2c(O)c(O)cc3c(=O)oc4c(O)c(O)cc1c4c23 gave an IC50 of 22.9 µM (rep methyltransferase; enzyme activity).
Cc1cccc(C)c1OCC(=O)N[C@@H](Cc1ccccc1)[C@@H](O)C[C@H](Cc1ccccc1)NC(=O)[C@H](C(C)C)N1CCCNC1=O has an IC50 of over 20 µM (rep main protease; enzyme activity in cells).
For COc1cc(C[C@@H](C)[C@@H](C)Cc2cc(O)c(OC)c(OC)c2)cc(O)c1OC, the IC50 was 5.23 µM (rep papain-like protease; enzyme activity, FRET).
O=c1oc2c(cc1O)oc(=O)c1cc(O)c(O)c(O)c12 has an IC50 of 24.1 µM (rep methyltransferase; enzyme activity).
CCOc1nc2cccc(C(=O)O)c2n1Cc1ccc(-c2ccccc2-c2nnn[nH]2)cc1 has an IC50 of over 60 µM (rep main protease; enzyme activity in cells).
With COc1ccc(O)c(C=NN2C(=O)c3ccccc3NC2c2cc(OC)ccc2O)c1 (stereo not drawn) the IC50 was 6.5 µM (rep main protease; enzyme activity in cells).
The IC50 of COC(=O)C1=C(C(=O)OC)C(c2ccc(Cl)cc2)c2sc(=O)[nH]c2S1 (stereo not drawn) is reported as 74.9 µM (rep methyltransferase; enzyme activity).
CCc1ccc(/C=C/C(=O)Nc2ccc(C(C)=O)cc2)o1 gave an IC50 of 5 µM (rep main protease; enzyme activity).
The IC50 of CN(C(=O)[C@H](Cc1ccccc1)NC(=O)OCc1ccccc1)N(C#N)CCC(N)=O is reported as 2.33 µM (rep main protease; enzyme activity).
For CN(CCCN1c2ccccc2CCc2ccccc21)CC(=O)c1ccc(Cl)cc1, the IC50 was 11.4 µM (rep main protease; enzyme activity).
For Cc1c[nH]c2ncc(C(=O)N[C@H]3[C@H](CNc4cc(=O)n5ccccc5n4)CCC34CCC4)cc12, the IC50 was 32.7 µM (rep main protease; enzyme activity).
The IC50 of Oc1cc(O)c2c(c1)O[C@H](c1ccc(O)c(O)c1)[C@H](O)C2 is reported as 0.05 µM (rep main protease; enzyme activity).
CCOC(=O)c1c(NC(=O)c2ccc3c(c2)CC(c2ccccc2)OC3=O)sc(C)c1C (stereo not drawn) has an IC50 of 47.9 µM (rep methyltransferase; enzyme activity).
For Cc1ccc(-c2nc(N3CCOCC3)s[n+]2-c2ccccc2)cc1, the IC50 was 0.353 µM (rep main protease; enzyme activity).
For CCN(CC)S(=O)(=O)c1cccc(-n2sc3ccccc3c2=O)c1, the IC50 was over 20 µM (rep main protease; enzyme activity).
CC(C)c1nnc(NC(=O)c2cccc(N3C(=O)c4ccccc4C3=O)c2)s1 has an IC50 of 35.6 µM (rep methyltransferase; enzyme activity).
With CC(C)[C@H](NC(=O)[C@H](CCCNC(=N)N)NC(=O)N[C@@H](Cc1ccccc1)C(=O)O)C(=O)N[C@H](C=O)CCCNC(=N)N the IC50 was 48.6 µM (rep main protease; enzyme activity, FRET).
With Cc1cccc(C)c1OCC(=O)N[C@@H](Cc1ccccc1)[C@@H](O)C[C@H](Cc1ccccc1)NC(=O)[C@H](C(C)C)N1CCCNC1=O the IC50 was 206 µM (rep main protease; enzyme activity).
For CN(C(=O)[C@H](Cc1ccccc1)NC(=O)[C@@H](NC(=O)OCc1ccccc1)C(C)(C)C)N(C#N)CCC(N)=O, the IC50 was 0.236 µM (rep main protease; enzyme activity).
The IC50 of N#Cc1c(N)[nH]c2cc(/C=C/c3cccc(F)c3)ccc12 is reported as over 100 µM (rep papain-like protease; enzyme activity, fluorescence).
CC(C)c1cccc(NC(=O)C2CC(=O)Nc3ccccc32)c1 (stereo not drawn) gave an IC50 of 3.72 µM (rep main protease; enzyme activity).
C[C@H]1[C@H](OC(=O)CCC(=O)O)O[C@@H]2O[C@@]3(C)CC[C@H]4[C@H](C)CC[C@@H]1[C@@]24OO3 gave an IC50 of 2.41 µM (rep main protease; enzyme activity in cells).
The IC50 of COc1cc(C[C@@H](C)[C@@H](C)Cc2ccc(O)c(OC)c2)ccc1O is reported as 4.12 µM (rep main protease; enzyme activity, FRET).
COCCn1c2c([n+](Cc3cnccn3)c1C)C(=O)c1ccccc1C2=O gave an IC50 of 20.2 µM (rep papain-like protease; enzyme activity, FRET; pH 7.5).
COC(=O)N[C@H](C(=O)N[C@@H](Cc1ccccc1)[C@@H](O)CN(Cc1ccc(-c2ccccn2)cc1)NC(=O)[C@@H](NC(=O)OC)C(C)(C)C)C(C)(C)C gave an IC50 of over 60 µM (rep main protease; enzyme activity in cells).
For Sc1ncnc2nc[nH]c12, the IC50 was over 60 µM (rep papain-like protease; enzyme activity, FRET; pH 7.5).
With O=C(Cn1nnc2ccccc21)Nc1ccccc1N1CCc2sccc2C1 the IC50 was over 100 µM (rep main protease; enzyme activity).
CN(C)[C@@H]1C(O)=C(C(N)=O)C(=O)[C@@]2(O)C(O)=C3C(=O)c4c(O)cccc4[C@@](C)(O)[C@H]3[C@H](O)[C@@H]12 gave an IC50 of over 60 µM (rep main protease; enzyme activity in cells).
With O=c1c2ccccc2[se]n1-c1cccc2cccnc12 the IC50 was 2.6 µM (rep main protease; enzyme activity, FRET).
For CC(C)c1nc(CN(C)C(=O)N[C@@H](CCN2CCOCC2)C(=O)N[C@H](CC[C@H](Cc2ccccc2)NC(=O)OCc2cncs2)Cc2ccccc2)cs1, the IC50 was over 20 µM (rep main protease; enzyme activity in cells).
With N#CC(C(N)=O)=C1Oc2c(cc(O)cc2-c2ccc(Cl)c(Cl)c2)S1 the IC50 was 45 µM (rep methyltransferase; enzyme activity).
With Cc1ccc(-c2nc(N3CCN(C)CC3)s[n+]2-c2ccccc2)cc1 the IC50 was 0.534 µM (rep main protease; enzyme activity).
With Cc1c(O)cccc1C(=O)N[C@@H](CSc1ccccc1)[C@H](O)CN1C[C@H]2CCCC[C@H]2C[C@H]1C(=O)NC(C)(C)C the IC50 was over 240 µM (rep main protease; enzyme activity).
With Nc1ccc(C(=O)N2CC3(CCC3)C[C@H]2CNC(=O)c2cncc3ccccc23)cc1O the IC50 was 29.6 µM (rep main protease; enzyme activity).
With CCOc1cc(C(Nc2cc(C)ccn2)c2ccc3cccnc3c2O)ccc1OC (stereo not drawn) the IC50 was 0.27 µM (rep main protease; enzyme activity).
COC(=O)C1=C(C)NC(C)=C(C(=O)OCCN2CCN(C(c3ccccc3)c3ccccc3)CC2)C1c1cccc([N+](=O)[O-])c1 (stereo not drawn) has an IC50 of over 10 µM (rep main protease; enzyme activity in cells).
For Oc1ccc2ccccc2c1SSc1c(O)ccc2ccccc12, the IC50 was 0.5 µM (rep main protease; enzyme activity).
With CC(Cc1ccc(O)c(O)c1)C(C)Cc1ccc(O)c(O)c1 (stereo not drawn) the IC50 was 10.3 µM (rep methyltransferase; enzyme activity).
O=C1C(Cl)=C(Cl)C(=O)C(Cl)=C1Cl gave an IC50 of 0.18 µM (rep main protease; enzyme activity).
For Clc1ccc(C(Cn2ccnc2)OCc2csc3c(Cl)cccc23)c(Cl)c1 (stereo not drawn), the IC50 was 7.45 µM (rep main protease; enzyme activity in cells).
